# Measurements taken from ChEMBL document CHEMBL4680175, “Sulfonamide-based ring-fused analogues for CAN508 as novel carbonic anhydrase inhibitors endowed with antitumor activity: Design, synthesis, and in vitro biological evaluation” (Eur J Med Chem, 2020).
# How the values were obtained:
# NCI-H226 = test: Antitumor activity against human NCI-H226 assessed as cell growth inhibition at 10 uM incubated for 48 hrs by sulforhodamine B assay; type: functional; conditions: read-out: GI
# How it was run: (§1)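 NCI Drug Evaluation Branch protocol: primary single-dose screen at 10 μM across a 57-line human cancer panel. Drug exposure is 48 h. Cell growth and viability are read by sulforhodamine B assay. Data are given as a mean graph of percent growth of treated cells and reported as percentage growth inhibition (GI%).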
# MOLT-4 = test: Antitumor activity against human MOLT4 cells assessed as cell growth inhibition at 10 uM incubated for 48 hrs by sulforhodamine B assay; type: functional; conditions: read-out: GI; how it was run: as §1
# [1] = target: Cyclin-dependent kinase 2/cyclin E1 (Homo sapiens, UniProt P24941); test: Inhibition of CDK2/cyclin E (unknown origin) expressed in baculovirus infected Sf21 insect cells using histone H1 as substrate in presence of [gamma33P]ATP
# MCF7 = test: Antitumor activity against human MCF7 cells assessed as cell growth inhibition at 10 uM incubated for 48 hrs by sulforhodamine B assay; type: functional; conditions: read-out: GI; how it was run: as §1
# NCI-H522 = test: Antitumor activity against human NCI-H522 cells assessed as cell growth inhibition at 10 uM incubated for 48 hrs by sulforhodamine B assay; type: functional; conditions: read-out: GI; how it was run: as §1
# U-251 = test: Antitumor activity against human U251 cells assessed as cell growth inhibition at 10 uM incubated for 48 hrs by sulforhodamine B assay; type: functional; conditions: read-out: GI
# How it was run: (§2)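 NCI one-dose screen: 57-cell-line panel exposed at 10 μM for 48 h, Drug Evaluation Branch protocol. Growth and viability read by sulforhodamine B; data given as percent growth inhibition from the mean-graph of percent growth of treated cells.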
# Hs-578T = test: Antitumor activity against human HS 578T cells assessed as cell growth inhibition at 10 uM incubated for 48 hrs by sulforhodamine B assay; type: functional; conditions: read-out: GI; how it was run: as §1
# IGROV-1 = test: Antitumor activity against human IGROV1 cells assessed as cell growth inhibition at 10 uM incubated for 48 hrs by sulforhodamine B assay; type: functional; conditions: read-out: GI; how it was run: as §1
# SF-539 = test: Antitumor activity against human SF539 cells assessed as cell growth inhibition at 10 uM incubated for 48 hrs by sulforhodamine B assay; type: functional; conditions: read-out: GI; how it was run: as §1
# SK-MEL-5 = test: Antitumor activity against human SK-MEL-5 cells assessed as cell growth inhibition at 10 uM incubated for 48 hrs by sulforhodamine B assay; type: functional; conditions: read-out: GI; how it was run: as §1
# CAKI-1 = test: Antitumor activity against human CAKI-1 cells assessed as cell growth inhibition at 10 uM incubated for 48 hrs by sulforhodamine B assay; type: functional; conditions: read-out: GI; how it was run: as §1
# Carbonic anhydrase 12 = Carbonic anhydrase 12 (Homo sapiens, UniProt O43570); test: Inhibition of recombinant human carbonic anhydrase 12 preincubated with enzyme for 15 mins by phenol red dye based stopped flow CO2 hydrase assay
# Chain of Carbonic anhydrase 12 (O43570 whole entry): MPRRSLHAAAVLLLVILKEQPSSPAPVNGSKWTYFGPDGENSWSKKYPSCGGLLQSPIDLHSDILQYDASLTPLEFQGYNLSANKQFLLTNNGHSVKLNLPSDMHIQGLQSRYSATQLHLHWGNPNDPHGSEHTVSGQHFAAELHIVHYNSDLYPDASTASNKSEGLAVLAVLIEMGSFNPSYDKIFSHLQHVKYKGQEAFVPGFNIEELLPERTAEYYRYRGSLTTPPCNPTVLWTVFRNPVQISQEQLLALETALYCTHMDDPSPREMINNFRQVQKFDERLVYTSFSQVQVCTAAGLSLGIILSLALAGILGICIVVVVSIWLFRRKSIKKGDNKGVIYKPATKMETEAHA
# HCT-116 = test: Antitumor activity against human HCT116 cells assessed as cell growth inhibition at 10 uM incubated for 48 hrs by sulforhodamine B assay; type: functional; conditions: read-out: GI; how it was run: as §1
# Malme-3M = test: Antitumor activity against human MALME-3M cells assessed as cell growth inhibition at 10 uM incubated for 48 hrs by sulforhodamine B assay; type: functional; conditions: read-out: GI; how it was run: as §1
# UO-31 = test: Antitumor activity against human UO-31 cells assessed as cell growth inhibition at 10 uM incubated for 48 hrs by sulforhodamine B assay; type: functional; conditions: read-out: GI; how it was run: as §2
# CDK9/cyclin T1 = CDK9/cyclin T1 (Homo sapiens, UniProt P50750); test: Inhibition of human full-length N-terminal GST/His6-tagged CDK9 (1 to 372 residues)/His6-tagged Cyclin-T1 (1 to 726 residues) expressed in sf9 cells using (YSPTSPS)2KK peptide as substrate in presence of [gamma33P]ATP
# Chain of CDK9/cyclin T1 (O60563 whole entry, the tested form may be a part): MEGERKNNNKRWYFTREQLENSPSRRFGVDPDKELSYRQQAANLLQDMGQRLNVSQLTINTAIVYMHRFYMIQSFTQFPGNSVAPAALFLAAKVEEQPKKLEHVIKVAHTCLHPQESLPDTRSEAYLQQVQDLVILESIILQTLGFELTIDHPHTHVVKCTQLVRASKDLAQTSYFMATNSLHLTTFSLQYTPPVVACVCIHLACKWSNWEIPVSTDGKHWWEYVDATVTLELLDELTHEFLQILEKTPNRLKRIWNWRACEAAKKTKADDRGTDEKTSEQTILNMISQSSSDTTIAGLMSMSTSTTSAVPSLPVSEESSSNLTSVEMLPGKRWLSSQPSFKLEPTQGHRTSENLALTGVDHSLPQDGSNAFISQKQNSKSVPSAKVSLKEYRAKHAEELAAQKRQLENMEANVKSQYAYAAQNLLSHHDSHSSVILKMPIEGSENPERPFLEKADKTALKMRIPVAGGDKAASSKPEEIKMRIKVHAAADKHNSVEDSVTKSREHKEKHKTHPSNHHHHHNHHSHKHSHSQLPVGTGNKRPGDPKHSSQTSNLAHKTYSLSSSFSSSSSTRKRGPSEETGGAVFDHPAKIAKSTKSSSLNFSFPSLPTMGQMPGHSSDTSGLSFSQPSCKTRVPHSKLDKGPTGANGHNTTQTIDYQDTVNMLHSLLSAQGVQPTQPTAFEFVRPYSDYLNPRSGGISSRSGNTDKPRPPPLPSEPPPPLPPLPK
# Chain of CDK9/cyclin T1 (P50750 whole entry, the tested form may be a part): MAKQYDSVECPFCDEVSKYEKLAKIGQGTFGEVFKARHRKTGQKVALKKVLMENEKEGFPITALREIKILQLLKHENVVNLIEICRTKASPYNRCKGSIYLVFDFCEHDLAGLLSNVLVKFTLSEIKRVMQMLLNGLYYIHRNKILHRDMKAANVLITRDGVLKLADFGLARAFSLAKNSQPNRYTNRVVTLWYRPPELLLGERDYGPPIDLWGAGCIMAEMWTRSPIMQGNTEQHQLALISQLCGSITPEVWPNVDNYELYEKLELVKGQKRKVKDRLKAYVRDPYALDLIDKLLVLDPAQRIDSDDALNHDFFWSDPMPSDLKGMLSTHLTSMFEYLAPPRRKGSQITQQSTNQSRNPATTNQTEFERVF
# NCI-H460 = test: Antitumor activity against human NCI-H460 cells assessed as cell growth inhibition at 10 uM incubated for 48 hrs by sulforhodamine B assay; type: functional; conditions: read-out: GI; how it was run: as §1
# Carbonic anhydrase 1 = Carbonic anhydrase 1 (Homo sapiens, UniProt P00915); test: Inhibition of recombinant human carbonic anhydrase 1 preincubated with enzyme for 15 mins by phenol red dye based stopped flow CO2 hydrase assay
# Chain of Carbonic anhydrase 1 (P00915 whole entry): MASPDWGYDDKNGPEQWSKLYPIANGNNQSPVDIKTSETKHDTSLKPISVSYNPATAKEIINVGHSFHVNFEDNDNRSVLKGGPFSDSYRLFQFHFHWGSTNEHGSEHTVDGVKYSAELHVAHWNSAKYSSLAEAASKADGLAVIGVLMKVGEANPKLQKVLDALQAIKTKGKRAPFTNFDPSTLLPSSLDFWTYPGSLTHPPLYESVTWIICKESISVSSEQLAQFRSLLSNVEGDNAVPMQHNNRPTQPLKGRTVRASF
# MDA-MB-231 = test: Antitumor activity against human MDA-MB-231/ATCC cells assessed as cell growth inhibition at 10 uM incubated for 48 hrs by sulforhodamine B assay; type: functional; conditions: read-out: GI; how it was run: as §1
# SF-268 = test: Antitumor activity against human SF268 cells assessed as cell growth inhibition at 10 uM incubated for 48 hrs by sulforhodamine B assay; type: functional; conditions: read-out: GI; how it was run: as §1
# SN12C = test: Antitumor activity against human SN12C cells assessed as cell growth inhibition at 10 uM incubated for 48 hrs by sulforhodamine B assay; type: functional; conditions: read-out: GI; how it was run: as §1
# PC-3 = test: Antitumor activity against human PC-3 cells assessed as cell growth inhibition at 10 uM incubated for 48 hrs by sulforhodamine B assay; type: functional; conditions: read-out: GI; how it was run: as §1
# HOP-62 = test: Antitumor activity against human HOP62 cells assessed as cell growth inhibition at 10 uM incubated for 48 hrs by sulforhodamine B assay; type: functional; conditions: read-out: GI; how it was run: as §1
# Carbonic anhydrase 2 = Carbonic anhydrase 2 (Homo sapiens, UniProt P00918); test: Inhibition of recombinant human carbonic anhydrase 2 preincubated with enzyme for 15 mins by phenol red dye based stopped flow CO2 hydrase assay
# RXF 393 = test: Antitumor activity against human RXF 393 cells assessed as cell growth inhibition at 10 uM incubated for 48 hrs by sulforhodamine B assay; type: functional; conditions: read-out: GI; how it was run: as §1
# DU-145 = test: Antitumor activity against human DU-145 cells assessed as cell growth inhibition at 10 uM incubated for 48 hrs by sulforhodamine B assay; type: functional; conditions: read-out: GI; how it was run: as §1
# SK-MEL-2 = test: Antitumor activity against human SK-MEL-2 cells assessed as cell growth inhibition at 10 uM incubated for 48 hrs by sulforhodamine B assay; type: functional; conditions: read-out: GI; how it was run: as §1
# BT-549 = test: Antitumor activity against human BT-549 cells assessed as cell growth inhibition at 10 uM incubated for 48 hrs by sulforhodamine B assay; type: functional; conditions: read-out: GI; how it was run: as §1
# SNB-75 = test: Antitumor activity against human SNB-75 cells assessed as cell growth inhibition at 10 uM incubated for 48 hrs by sulforhodamine B assay; type: functional; conditions: read-out: GI; how it was run: as §2
# MDA-MB-468 = test: Antitumor activity against human MDA-MB-468 cells assessed as cell growth inhibition at 10 uM incubated for 48 hrs by sulforhodamine B assay; type: functional; conditions: read-out: GI; how it was run: as §1
# T47D = test: Antitumor activity against human T-47D cells assessed as cell growth inhibition at 10 uM incubated for 48 hrs by sulforhodamine B assay; type: functional; conditions: read-out: GI; how it was run: as §2
# HOP-92 = test: Antitumor activity against human HOP92 cells assessed as cell growth inhibition at 10 uM incubated for 48 hrs by sulforhodamine B assay; type: functional; conditions: read-out: GI; how it was run: as §1
# LOX IMVI = test: Antitumor activity against human LOX IMVI cells assessed as cell growth inhibition at 10 uM incubated for 48 hrs by sulforhodamine B assay; type: functional; conditions: read-out: GI; how it was run: as §1
# Carbonic anhydrase 9 = Carbonic anhydrase 9 (Homo sapiens, UniProt Q16790); test: Inhibition of recombinant human carbonic anhydrase 9 preincubated with enzyme for 15 mins by phenol red dye based stopped flow CO2 hydrase assay
# KM12 = test: Antitumor activity against human KM12 cells assessed as cell growth inhibition at 10 uM incubated for 48 hrs by sulforhodamine B assay; type: functional; conditions: read-out: GI; how it was run: as §1
# NCI-H322M = test: Antitumor activity against human NCI-H322M cells assessed as cell growth inhibition at 10 uM incubated for 48 hrs by sulforhodamine B assay; type: functional; conditions: read-out: GI; how it was run: as §1
# CCRF-CEM = test: Antitumor activity against human CCRF-CEM cells assessed as cell growth inhibition at 10 uM incubated for 48 hrs by sulforhodamine B assay; type: functional; conditions: read-out: GI; how it was run: as §1
Compound,inhibition of growth at 10 µM (NCI-H226) [%],inhibition of growth at 10 µM (MOLT-4) [%],IC50 [1] [nM],inhibition of growth at 10 µM (MCF7) [%],inhibition of growth at 10 µM (NCI-H522) [%],inhibition of growth at 10 µM (U-251) [%],inhibition of growth at 10 µM (Hs-578T) [%],inhibition of growth at 10 µM (SF-539) [%],inhibition of growth at 10 µM (SK-MEL-5) [%],inhibition of growth at 10 µM (CAKI-1) [%],Ki (Carbonic anhydrase 12) [nM],inhibition of growth at 10 µM (HCT-116) [%],inhibition of growth at 10 µM (UO-31) [%],IC50 (CDK9/cyclin T1) [nM],inhibition of growth at 10 µM (NCI-H460) [%],Ki (Carbonic anhydrase 1) [nM],inhibition of growth at 10 µM (MDA-MB-231) [%],inhibition of growth at 10 µM (SF-268) [%],inhibition of growth at 10 µM (SN12C) [%],inhibition of growth at 10 µM (PC-3) [%],also measured
Nc1nn2cc(-c3ccccc3)[nH]c2c1/N=N/c1ccc(S(N)(=O)=O)cc1,47,86,> 25000,54,69,61,95,80,73,96,30.6,77,81,> 25000,80,957,80,63,80,68,inhibition of growth at 10 µM (IGROV-1): 85%; inhibition of growth at 10 µM (Malme-3M): 74%; inhibition of growth at 10 µM (HOP-62): 58%; Ki (Carbonic anhydrase 2): 75.4 nM; inhibition of growth at 10 µM (RXF 393): 93%; inhibition of growth at 10 µM (DU-145): 57%; inhibition of growth at 10 µM (SK-MEL-2): 68%; inhibition of growth at 10 µM (BT-549): 41%; inhibition of growth at 10 µM (SNB-75): 99%; inhibition of growth at 10 µM (MDA-MB-468): 67%; inhibition of growth at 10 µM (T47D): 57%; inhibition of growth at 10 µM (HOP-92): 74%; inhibition of growth at 10 µM (LOX IMVI): 83%; Ki (Carbonic anhydrase 9): 38.1 nM; inhibition of growth at 10 µM (KM12): 67%; inhibition of growth at 10 µM (NCI-H322M): 63%; inhibition of growth at 10 µM (CCRF-CEM): 80%
N#Cc1c(-c2ccc(Cl)cc2)nc2c(/N=N/c3ccc(S(N)(=O)=O)cc3)c(N)nn2c1N,25,82,> 12500,51,29,30,30,25,31,26,14.2,34,36,> 12500,21,2250,52,23,27,38,inhibition of growth at 10 µM (HOP-62): 24%; Ki (Carbonic anhydrase 2): 496 nM; inhibition of growth at 10 µM (RXF 393): 29%; inhibition of growth at 10 µM (DU-145): 40%; inhibition of growth at 10 µM (SK-MEL-2): 24%; inhibition of growth at 10 µM (BT-549): 35%; inhibition of growth at 10 µM (MDA-MB-468): 56%; inhibition of growth at 10 µM (T47D): 56%; inhibition of growth at 10 µM (HOP-92): 29%; Ki (Carbonic anhydrase 9): 31.3 nM; inhibition of growth at 10 µM (KM12): 75%; inhibition of growth at 10 µM (CCRF-CEM): 65%
